Values belong to the compound of their own block, whether it stands above or below them.
What was measured:
[1] = target: T1, 5-hydroxytryptamine receptor 3A (Homo sapiens, UniProt P46098); experiment: Displacement of [3H]granisetron from 5HT3A receptor expressed in HEK293 cells after 24 hrs by scintillation counting in presence of quipazine; assay type: cell-based
T1 sequence (P46098 whole entry): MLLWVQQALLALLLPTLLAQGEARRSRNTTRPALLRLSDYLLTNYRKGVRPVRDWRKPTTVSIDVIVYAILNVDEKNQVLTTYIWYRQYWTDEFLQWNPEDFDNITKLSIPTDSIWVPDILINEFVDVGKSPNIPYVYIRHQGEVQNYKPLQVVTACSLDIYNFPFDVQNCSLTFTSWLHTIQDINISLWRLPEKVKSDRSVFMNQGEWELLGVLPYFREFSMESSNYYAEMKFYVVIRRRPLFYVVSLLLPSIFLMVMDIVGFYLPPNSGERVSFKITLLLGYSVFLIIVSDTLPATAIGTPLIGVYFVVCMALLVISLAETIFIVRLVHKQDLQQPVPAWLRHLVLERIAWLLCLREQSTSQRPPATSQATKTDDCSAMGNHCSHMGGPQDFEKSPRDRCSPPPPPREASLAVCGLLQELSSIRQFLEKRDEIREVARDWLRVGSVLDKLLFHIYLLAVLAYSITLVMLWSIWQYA
Summary of the method: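 Nonspecific binding defined with 1 mM quipazine. At least 24 h at 4 °C, GF/B filtration (0.3% PEI presoaked), scintillation counting. Hill-equation fit; Ki from IC50 via Cheng-Prusoff. At least three separate transfection plates.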

[2] = target: Neuronal acetylcholine receptor; alpha4/beta2 (Homo sapiens) (UniProt P17787+P43681); experiment: Displacement of [3H]cytisine from recombinant human nACH alpha4beta2 receptor expressed in SH-SY5Y cells at 0.1 uM after 120 mins; assay type: cell-based
Summary of the method: (§1)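 Single-point radioligand competition binding at an external contract lab. Reported as percent inhibition of control specific binding: 100 − (measured specific binding / control specific binding) × 100.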

Rattus norvegicus = species on record: Rattus norvegicus; experiment: Displacement of [3H]strychnine from glycine receptor in rat spinal cord at 0.1 uM after 15 mins; summary of the method: as §1
[3] = target: GABA-A receptor; alpha-1/beta-2/gamma-2 (Homo sapiens) (UniProt P14867+P47870+P18507); experiment: Displacement of [3H]muscimol from recombinant human GABAA alpha1beta2gamma2 receptor expressed in CHO cells at 0.1 uM after 120 mins; assay type: cell-based; summary of the method: as §1
HEK293 [4] = experiment: Selectivity ratio for recombinant human 5HT7 receptor expressed in CHO cells to 5HT3A receptor expressed in HEK293 cells; assay type: cell-based
HEK293 [5] = experiment: Selectivity ratio for recombinant human 5HT6 receptor expressed in CHO cells to 5HT3A receptor expressed in HEK293 cells; assay type: cell-based
HEK293 [6] = experiment: Selectivity ratio for recombinant human 5HT4E receptor expressed in CHO cells to 5HT3A receptor expressed in HEK293 cells; assay type: cell-based
HEK293 [7] = experiment: Selectivity ratio for recombinant human 5HT2C receptor expressed in HEK-293 to 5HT3A receptor expressed in HEK293 cells; assay type: cell-based
HEK293 [8] = experiment: Selectivity ratio for recombinant human 5HT2C receptor expressed in HEK-293 cells to 5HT3A receptor expressed in HEK293 cells; assay type: cell-based
HEK293 [9] = experiment: Selectivity ratio for recombinant rat 5HT1D receptor expressed in CHO cells to 5HT3A receptor expressed in HEK293 cells; assay type: cell-based
HEK293 [10] = experiment: Selectivity ratio for recombinant human 5HT2A receptor expressed in HEK-293 cells to 5HT3A receptor expressed in HEK293 cells; assay type: cell-based
HEK293 [11] = experiment: Selectivity ratio for 5HT1B receptor in rat cerebral cortex to 5HT3A receptor expressed in HEK293 cells; assay type: cell-based
HEK293 [12] = experiment: Selectivity ratio for recombinant human 5HT1A receptor expressed in HEK-293 to 5HT3A receptor expressed in HEK293 cells; assay type: cell-based
HEK293 [13] = experiment: Selectivity ratio for recombinant human nACH alpha7 receptor expressed in HEK-293 cells to 5HT3A receptor expressed in HEK293 cells; assay type: cell-based
HEK293 [14] = experiment: Selectivity ratio for recombinant human nACH alpha4beta2 receptor expressed in SH-SY5Y cells to 5HT3A receptor expressed in HEK293 cells; assay type: cell-based
HEK293 [15] = experiment: Selectivity ratio for glycine receptor in rat spinal cord to 5HT3A receptor expressed in HEK293 cells; assay type: cell-based
HEK293 [16] = experiment: Selectivity ratio for recombinant human GABAA alpha1beta2gamma2 receptor expressed in CHO cells to 5HT3A receptor expressed in HEK293 cells; assay type: cell-based
[17] = target: 5-hydroxytryptamine receptor 7 (Homo sapiens) (UniProt P34969); experiment: Displacement of [3H]LSD from recombinant human 5HT7 receptor expressed in CHO cells at 0.1 uM after 120 mins; assay type: cell-based; summary of the method: as §1
Sequence of 5-hydroxytryptamine receptor 7 (Homo sapiens) (P34969 whole entry): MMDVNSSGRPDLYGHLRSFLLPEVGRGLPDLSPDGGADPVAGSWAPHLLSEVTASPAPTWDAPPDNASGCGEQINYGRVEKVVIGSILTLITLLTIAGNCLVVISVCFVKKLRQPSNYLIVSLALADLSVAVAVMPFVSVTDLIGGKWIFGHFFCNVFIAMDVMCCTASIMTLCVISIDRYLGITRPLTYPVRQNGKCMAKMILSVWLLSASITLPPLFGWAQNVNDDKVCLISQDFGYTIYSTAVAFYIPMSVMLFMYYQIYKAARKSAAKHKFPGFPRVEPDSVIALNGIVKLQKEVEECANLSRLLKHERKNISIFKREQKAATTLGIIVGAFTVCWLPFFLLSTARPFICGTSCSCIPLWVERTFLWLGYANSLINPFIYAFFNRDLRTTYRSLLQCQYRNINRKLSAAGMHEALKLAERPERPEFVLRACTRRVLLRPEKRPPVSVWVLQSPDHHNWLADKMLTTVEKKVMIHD

[18] = target: 5-hydroxytryptamine receptor 6 (Homo sapiens) (UniProt P50406); experiment: Displacement of [3H]LSD from recombinant human 5HT6 receptor expressed in CHO cells at 0.1 uM after 120 mins; assay type: cell-based; summary of the method: as §1
Sequence of 5-hydroxytryptamine receptor 6 (Homo sapiens) (P50406 whole entry): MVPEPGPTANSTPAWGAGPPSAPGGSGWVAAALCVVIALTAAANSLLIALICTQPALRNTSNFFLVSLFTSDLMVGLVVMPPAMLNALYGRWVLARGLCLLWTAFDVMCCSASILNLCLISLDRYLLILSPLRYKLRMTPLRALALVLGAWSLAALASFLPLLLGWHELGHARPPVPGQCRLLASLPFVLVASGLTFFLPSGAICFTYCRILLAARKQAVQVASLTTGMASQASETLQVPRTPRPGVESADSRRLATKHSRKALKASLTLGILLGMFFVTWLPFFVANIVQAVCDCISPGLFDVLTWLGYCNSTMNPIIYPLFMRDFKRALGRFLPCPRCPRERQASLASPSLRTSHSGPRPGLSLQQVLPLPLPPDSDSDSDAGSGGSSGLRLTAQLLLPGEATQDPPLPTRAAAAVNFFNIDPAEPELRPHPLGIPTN

[19] = target: T2, 5-hydroxytryptamine receptor 2C (Homo sapiens) (UniProt P28335); experiment: Displacement of [125I] +/- DOI from recombinant human 5HT2C receptor expressed in HEK-293 cells at 0.1 uM after 60 mins; assay type: cell-based; settings: HEK293; summary of the method: as §1
T2 sequence (whole entry): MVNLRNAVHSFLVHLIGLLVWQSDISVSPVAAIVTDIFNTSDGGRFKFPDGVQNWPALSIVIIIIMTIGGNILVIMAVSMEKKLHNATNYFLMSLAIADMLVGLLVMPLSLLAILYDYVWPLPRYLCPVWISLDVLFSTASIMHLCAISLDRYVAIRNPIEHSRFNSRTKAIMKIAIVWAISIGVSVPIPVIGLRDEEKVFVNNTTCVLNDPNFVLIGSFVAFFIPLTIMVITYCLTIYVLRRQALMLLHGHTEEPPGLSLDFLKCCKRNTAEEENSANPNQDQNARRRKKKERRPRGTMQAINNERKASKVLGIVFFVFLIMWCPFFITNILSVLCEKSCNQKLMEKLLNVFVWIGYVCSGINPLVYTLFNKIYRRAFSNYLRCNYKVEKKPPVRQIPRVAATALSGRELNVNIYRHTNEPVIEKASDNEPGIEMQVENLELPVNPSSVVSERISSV

[20] = target: 5-hydroxytryptamine receptor 4 (Homo sapiens) (UniProt Q13639); experiment: Displacement of [3H]GR113808 from recombinant human 5HT4E receptor expressed in CHO cells at 0.1 uM after 60 mins; assay type: cell-based; summary of the method: as §1
Sequence of 5-hydroxytryptamine receptor 4 (Homo sapiens) (Q13639 whole entry): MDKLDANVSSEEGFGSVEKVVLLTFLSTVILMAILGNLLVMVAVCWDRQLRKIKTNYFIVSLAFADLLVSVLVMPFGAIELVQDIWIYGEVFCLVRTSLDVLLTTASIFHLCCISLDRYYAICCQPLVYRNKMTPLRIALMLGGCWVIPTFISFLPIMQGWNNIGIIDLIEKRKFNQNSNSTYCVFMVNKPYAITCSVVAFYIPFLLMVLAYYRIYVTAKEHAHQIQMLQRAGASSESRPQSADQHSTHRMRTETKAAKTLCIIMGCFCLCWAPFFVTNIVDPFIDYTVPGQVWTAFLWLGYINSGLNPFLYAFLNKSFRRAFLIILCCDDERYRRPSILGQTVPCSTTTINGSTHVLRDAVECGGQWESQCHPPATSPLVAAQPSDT

[21] = target: 5-hydroxytryptamine receptor 2B (Homo sapiens) (UniProt P41595); experiment: Displacement of [125I] +/- DOI from recombinant human 5HT2B receptor expressed in CHO cells at 0.1 uM after 60 mins; assay type: cell-based; summary of the method: as §1
Sequence of 5-hydroxytryptamine receptor 2B (Homo sapiens) (P41595 whole entry): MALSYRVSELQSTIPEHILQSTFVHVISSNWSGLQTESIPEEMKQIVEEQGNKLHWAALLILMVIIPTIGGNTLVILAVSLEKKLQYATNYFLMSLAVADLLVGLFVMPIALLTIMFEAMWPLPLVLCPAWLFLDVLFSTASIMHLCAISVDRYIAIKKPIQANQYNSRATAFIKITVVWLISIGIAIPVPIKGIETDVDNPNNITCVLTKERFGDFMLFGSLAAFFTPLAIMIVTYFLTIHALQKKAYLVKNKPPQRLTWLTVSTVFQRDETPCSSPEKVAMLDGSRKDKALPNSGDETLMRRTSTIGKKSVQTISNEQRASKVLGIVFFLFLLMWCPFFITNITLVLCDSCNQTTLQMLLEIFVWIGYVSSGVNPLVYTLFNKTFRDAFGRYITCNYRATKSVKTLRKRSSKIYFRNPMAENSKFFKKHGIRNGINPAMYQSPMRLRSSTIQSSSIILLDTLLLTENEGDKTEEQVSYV

[22] = target: 5-hydroxytryptamine receptor 2A (Homo sapiens) (UniProt P28223); experiment: Displacement of [125I] +/- DOI from recombinant human 5HT2A receptor expressed in HEK-293 cells at 0.1 uM after 60 mins; assay type: cell-based; settings: HEK293; summary of the method: as §1
Sequence of 5-hydroxytryptamine receptor 2A (Homo sapiens) (P28223 whole entry): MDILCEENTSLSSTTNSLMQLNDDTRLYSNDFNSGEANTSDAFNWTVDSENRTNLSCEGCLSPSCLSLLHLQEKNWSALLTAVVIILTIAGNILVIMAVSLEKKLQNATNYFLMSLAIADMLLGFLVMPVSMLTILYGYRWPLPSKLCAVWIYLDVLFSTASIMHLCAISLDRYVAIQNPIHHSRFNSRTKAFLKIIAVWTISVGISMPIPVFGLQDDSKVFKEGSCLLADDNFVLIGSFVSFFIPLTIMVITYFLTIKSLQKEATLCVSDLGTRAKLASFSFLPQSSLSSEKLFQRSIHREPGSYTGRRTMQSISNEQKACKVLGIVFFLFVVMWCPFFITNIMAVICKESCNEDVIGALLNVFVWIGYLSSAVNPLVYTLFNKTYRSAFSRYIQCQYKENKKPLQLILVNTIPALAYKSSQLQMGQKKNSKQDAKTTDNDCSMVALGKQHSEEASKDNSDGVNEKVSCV

[23] = target: 5-hydroxytryptamine receptor 1D (Rattus norvegicus) (UniProt P28565); experiment: Displacement of [3H]serotonin from recombinant rat 5HT1D receptor expressed in CHO cells at 0.1 uM after 60 mins; assay type: cell-based; summary of the method: as §1
Sequence of 5-hydroxytryptamine receptor 1D (Rattus norvegicus) (P28565 whole entry): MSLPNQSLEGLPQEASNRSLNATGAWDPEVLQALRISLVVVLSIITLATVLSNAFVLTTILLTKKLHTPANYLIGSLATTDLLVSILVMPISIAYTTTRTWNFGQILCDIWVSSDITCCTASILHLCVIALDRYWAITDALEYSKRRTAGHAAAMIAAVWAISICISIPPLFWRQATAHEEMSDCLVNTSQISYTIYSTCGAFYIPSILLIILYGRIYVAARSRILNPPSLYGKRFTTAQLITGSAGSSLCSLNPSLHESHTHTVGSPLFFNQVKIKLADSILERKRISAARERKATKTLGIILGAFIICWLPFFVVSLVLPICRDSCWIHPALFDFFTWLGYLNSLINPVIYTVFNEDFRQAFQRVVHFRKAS

[24] = target: 5-hydroxytryptamine receptor 1B (Rattus norvegicus) (UniProt P28564); experiment: Displacement of [125I] CYP from 5HT1B receptor in rat cerebral cortex at 0.1 uM after 120 mins; assay type: tissue-based; summary of the method: as §1
Sequence of 5-hydroxytryptamine receptor 1B (Rattus norvegicus) (P28564 whole entry): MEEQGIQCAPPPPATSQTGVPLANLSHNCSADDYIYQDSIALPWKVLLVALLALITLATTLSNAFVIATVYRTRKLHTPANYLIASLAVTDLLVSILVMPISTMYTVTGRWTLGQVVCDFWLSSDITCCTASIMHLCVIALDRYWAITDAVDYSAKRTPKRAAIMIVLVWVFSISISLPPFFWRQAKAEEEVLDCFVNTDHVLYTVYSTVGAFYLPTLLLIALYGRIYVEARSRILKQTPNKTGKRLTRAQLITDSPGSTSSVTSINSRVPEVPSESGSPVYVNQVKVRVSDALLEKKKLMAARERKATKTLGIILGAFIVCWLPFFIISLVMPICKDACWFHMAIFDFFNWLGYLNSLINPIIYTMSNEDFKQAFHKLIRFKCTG

[25] = target: T3, 5-hydroxytryptamine receptor 1A (Homo sapiens) (UniProt P08908); experiment: Displacement of [3H]8-OH-DPAT from recombinant human 5HT1A receptor expressed in HEK-293 cells at 0.1 uM after 60 mins; assay type: cell-based; settings: HEK293; summary of the method: as §1
T3 sequence (whole entry): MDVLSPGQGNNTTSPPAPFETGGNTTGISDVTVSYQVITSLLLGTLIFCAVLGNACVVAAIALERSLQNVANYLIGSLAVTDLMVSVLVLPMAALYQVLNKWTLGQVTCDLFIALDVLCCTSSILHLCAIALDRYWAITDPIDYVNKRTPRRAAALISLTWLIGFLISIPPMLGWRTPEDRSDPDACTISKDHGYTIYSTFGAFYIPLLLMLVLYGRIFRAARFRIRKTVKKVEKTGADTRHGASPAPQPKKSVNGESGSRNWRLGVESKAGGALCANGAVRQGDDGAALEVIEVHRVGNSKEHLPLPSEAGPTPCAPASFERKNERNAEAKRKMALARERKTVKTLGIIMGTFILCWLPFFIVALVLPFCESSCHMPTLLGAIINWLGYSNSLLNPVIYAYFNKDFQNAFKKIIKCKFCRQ

[26] = target: Neuronal acetylcholine receptor subunit alpha-7 (Homo sapiens) (UniProt P36544); experiment: Displacement of [3H]epibatidine from recombinant human nACH alpha7 receptor expressed in HEK-293 cells at 0.1 uM after 120 mins; assay type: cell-based; settings: HEK293
Sequence of Neuronal acetylcholine receptor subunit alpha-7 (Homo sapiens) (P36544 whole entry): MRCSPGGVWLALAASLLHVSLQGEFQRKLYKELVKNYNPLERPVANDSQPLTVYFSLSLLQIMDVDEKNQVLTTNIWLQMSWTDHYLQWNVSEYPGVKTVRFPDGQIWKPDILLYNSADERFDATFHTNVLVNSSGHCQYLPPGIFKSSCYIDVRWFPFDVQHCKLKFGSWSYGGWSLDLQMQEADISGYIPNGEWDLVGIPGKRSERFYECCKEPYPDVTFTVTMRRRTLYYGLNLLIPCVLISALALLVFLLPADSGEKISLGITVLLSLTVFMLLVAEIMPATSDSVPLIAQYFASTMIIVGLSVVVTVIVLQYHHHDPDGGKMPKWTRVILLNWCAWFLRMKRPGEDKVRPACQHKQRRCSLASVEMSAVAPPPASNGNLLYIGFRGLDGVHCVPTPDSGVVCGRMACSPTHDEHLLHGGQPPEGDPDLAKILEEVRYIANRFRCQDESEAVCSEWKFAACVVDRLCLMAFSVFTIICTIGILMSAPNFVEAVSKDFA

Structure (SMILES): CN1CCN(c2ccc3c(N)cccc3n2)CC1
Ki [1]: 204 nM

Structure (SMILES): CN1CCN(c2ccc3cccc(N)c3n2)CC1
Ki [1]: 331 nM

Structure (SMILES): CNc1cc(N2CCN(C)CC2)nc2ccccc12
Ki [1]: 13.5 nM

Structure (SMILES): CN1CCN(c2cc3ccccc3cn2)CC1
Ki [1]: 1.62 nM

Structure (SMILES): CN1CCN(c2nc(N)c3ccccc3n2)CC1
inhibition [2]: < 15%
inhibition (Rattus norvegicus): < 15%
inhibition [3]: < 15%
Ki [1]: 0.0513 nM
Selectivity ratio (HEK293 [4]): 1000
Selectivity ratio (HEK293 [5]): 1000
Selectivity ratio (HEK293 [6]): 1000
Selectivity ratio (HEK293 [7]): 1000
Selectivity ratio (HEK293 [8]): 1000
Selectivity ratio (HEK293 [9]): 1000
Selectivity ratio (HEK293 [10]): 1000
Selectivity ratio (HEK293 [11]): 1000
Selectivity ratio (HEK293 [12]): 1000
Selectivity ratio (HEK293 [13]): 1000
Selectivity ratio (HEK293 [14]): 1000
Selectivity ratio (HEK293 [15]): 1000
Selectivity ratio (HEK293 [16]): 1000
inhibition [17]: < 15%
inhibition [18]: < 15%
inhibition [19]: < 15%
inhibition [20]: < 15%
inhibition [21]: 43%
inhibition [22]: < 15%
inhibition [23]: < 15%
inhibition [24]: < 15%
inhibition [25]: < 15%
inhibition [26]: 31%

Structure (SMILES): CN1CCN(c2cnc3ccccc3n2)CC1
Ki [1]: 4.68 nM

Structure (SMILES): CN1CCN(c2cc(N)c3ccccc3n2)CC1
Ki [1]: 1.45 nM

Structure (SMILES): CNc1nc(N2CCCN(C)CC2)nc2ccc(Cl)cc12
Ki [1]: 18.2 nM

Structure (SMILES): CN1CCN(c2ncc3cc(Cl)ccc3n2)CC1
Ki [1]: 7.41 nM

Structure (SMILES): CC(C)Nc1nc(N2CCN(C)CC2)nc2ccc(Cl)cc12
Ki [1]: 166 nM

Structure (SMILES): CN1CCN(c2nc3ccccc3c(=O)[nH]2)CC1
Ki [1]: 46.8 nM

Structure (SMILES): CN1CCN(c2nc(O)c3cc(Cl)ccc3n2)CC1
Ki [1]: 575 nM

Structure (SMILES): CN1CCN(c2ccc3ccccc3c2)CC1
Ki [1]: 537 nM

Structure (SMILES): CN1CCN(c2cc3ccccc3c(N)n2)CC1
Ki [1]: 219 nM

Structure (SMILES): CN1CCN(c2cnc3ccccc3c2)CC1
Ki [1]: 407 nM

Ki [1]: 468 nM
Structure (SMILES): CNc1nc(N2CC(N(C)C)C2)nc2ccc(Cl)cc12

Ki [1]: 11700 nM
Structure (SMILES): CNc1nc(NCCC2CCN(C)C2)nc2ccc(Cl)cc12 (stereo not drawn)

Structure (SMILES): CN1CCN(c2nc(NCc3ccccc3)c3cc(Cl)ccc3n2)CC1
Ki [1]: 13.8 nM

Structure (SMILES): CN1CCN(c2nc(NCc3ccc(N)cc3)c3cc(Cl)ccc3n2)CC1
Ki [1]: 2.69 nM

Structure (SMILES): CN1CCN(c2nc(NCc3ccoc3)c3cc(Cl)ccc3n2)CC1
Ki [1]: 2.82 nM

Structure (SMILES): CN1CCN(c2nc(N(C)C)c3cc(Cl)ccc3n2)CC1
Ki [1]: 6.61 nM

Structure (SMILES): CNc1nc(N2CCN(C)CC2)nc2ccc(Cl)cc12
Ki [1]: 1.12 nM

Structure (SMILES): CN1CCN(c2nc(NCCc3ccccc3)c3cc(Cl)ccc3n2)CC1
Ki [1]: 79.4 nM

Structure (SMILES): CN1CCN(c2nc(N)c3cc(Cl)ccc3n2)CC1
Ki [1]: 12 nM

Structure (SMILES): CN1CCN(c2nc(NCCO)c3cc(Cl)ccc3n2)CC1
Ki [1]: 14.8 nM

Structure (SMILES): CNc1nc(N2CCN(C)CC2)cc2ccccc12
Ki [1]: 5.89 nM

Structure (SMILES): CNc1nc(N2CCN(C)CC2)nc2ccccc12
Ki [1]: 2.95 nM

Structure (SMILES): CNc1nc(N2CC3CCCNC3C2)nc2ccc(Cl)cc12 (stereo not drawn)
Ki [1]: 3550 nM

Structure (SMILES): CN1CCN(c2nc(NCC3CCCCC3)c3cc(Cl)ccc3n2)CC1
Ki [1]: 16600 nM

Structure (SMILES): CN1CCN(c2ncc3ccccc3n2)CC1
Ki [1]: 1.35 nM

Structure (SMILES): CN1CCN(c2ccc3ccccc3n2)CC1
Ki [1]: 0.457 nM

Ki [1]: 2340 nM
Structure (SMILES): CNc1nc(N2CC[C@H](N)C2)nc2ccc(Cl)cc12
